From PMC2610486 (Bioorganic & medicinal chemistry, 2008)

What was measured:
[1] = system: HepG2 cells; assay type: cell-based, human; conditions: HepG2 cultures
[2] = system: tocopherol ω-hydroxylase; assay: Tissue enrichment in δ-tocopherol in mice fed δ-tocopherol with or without 1; assay type: in vivo, mouse
Summary of the method: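 Two groups of three male FVB/N mice were fed 10 days on ground chow with δ-tocopherol (6000 mg/kg diet), with or without test compound (500 mg/kg diet). Compound in ethanol and δ-tocopherol were premixed in diglyceride oil, then added to chow. Mice were fasted 5 h and euthanised. Plasma, liver and bile tocopherols were measured by GC-MS with d9-α-tocopherol internal standard. Results are δ-/α-tocopherol ratios, given as means and SD.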

[3] = molecular target: T1, Cyp4F2 (tocopherol-ω-hydroxylase) (Homo sapiens, UniProt P78329); assay: Inhibition of γ-tocopherol metabolism; assay type: cell-based; conditions: HepG2 cells; at concentrations as low as 250 nM
T1 sequence (P78329 5-520): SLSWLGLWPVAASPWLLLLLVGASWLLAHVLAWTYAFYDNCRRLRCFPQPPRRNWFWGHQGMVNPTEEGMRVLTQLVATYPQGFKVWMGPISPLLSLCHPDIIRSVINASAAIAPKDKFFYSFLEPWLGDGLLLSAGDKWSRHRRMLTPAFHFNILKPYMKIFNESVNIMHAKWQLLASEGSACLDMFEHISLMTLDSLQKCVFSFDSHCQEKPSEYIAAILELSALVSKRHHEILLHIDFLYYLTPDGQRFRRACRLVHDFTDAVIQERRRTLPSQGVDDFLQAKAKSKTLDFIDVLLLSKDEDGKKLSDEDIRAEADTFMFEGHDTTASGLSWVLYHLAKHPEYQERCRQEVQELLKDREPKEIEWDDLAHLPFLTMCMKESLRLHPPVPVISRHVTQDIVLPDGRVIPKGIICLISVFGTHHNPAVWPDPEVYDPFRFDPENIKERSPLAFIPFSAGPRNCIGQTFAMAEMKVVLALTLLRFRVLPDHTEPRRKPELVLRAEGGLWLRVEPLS

[4] = molecular target: CYP3A4 (Homo sapiens, UniProt P08684); assay: Testosterone-6-hydroxylase activity in HepG2/C3A cell culture; assay type: cell-based; conditions: HepG2/C3A cultures; 50 µM testosterone, 48 hr
Summary of the method: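 Confluent HepG2 cultures were pre-incubated 4 h with test compound or ethanol control, then 50 µM testosterone was added. After 48 h incubation, medium was extracted with ethyl acetate and 6-hydroxytestosterone, as its trimethylsilyl ether, was quantified by GC-MS. Results are percent inhibition, given as means and standard deviation.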

[5] = male FVB/N mice, 500 mg 1 per kg diet with δ-tocopherol 6000 mg per kg diet, 10 days, P<0.05

Sequence of CYP3A4 (P08684 whole entry): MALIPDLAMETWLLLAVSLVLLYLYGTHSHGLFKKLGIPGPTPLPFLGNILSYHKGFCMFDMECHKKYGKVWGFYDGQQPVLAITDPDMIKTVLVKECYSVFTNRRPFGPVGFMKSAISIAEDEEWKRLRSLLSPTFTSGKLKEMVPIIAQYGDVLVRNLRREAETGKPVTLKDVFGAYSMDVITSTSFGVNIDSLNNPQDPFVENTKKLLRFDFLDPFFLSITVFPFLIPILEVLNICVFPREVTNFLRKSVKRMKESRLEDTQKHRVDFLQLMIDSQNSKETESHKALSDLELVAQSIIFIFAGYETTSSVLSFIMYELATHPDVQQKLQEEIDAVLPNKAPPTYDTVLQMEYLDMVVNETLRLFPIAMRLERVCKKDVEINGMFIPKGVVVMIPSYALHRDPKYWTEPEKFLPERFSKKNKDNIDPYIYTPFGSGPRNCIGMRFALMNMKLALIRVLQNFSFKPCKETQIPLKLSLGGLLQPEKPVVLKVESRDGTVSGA

| Effect on total cell protein [1] | Morphology of monolayers [1] | Inhibition of γ-tocopherol metabolism [3] | Effect on testosterone-6-hydroxylase (CYP3A4) activity (qualitative) [4] | SMILES | Level of δ-tocopherol in mice ([2]; 1 at 500 mg per kg of diet that also contained δ-tocopherol) | Change in δ-tocopherol / α-tocopherol ratio in bile [2, 5] | Change in δ-tocopherol / α-tocopherol ratio in liver [2, 5] | Effect on α-tocopherol status ([2]; mice fed δ-tocopherol with or without 1) |
| --- | --- | --- | --- | --- | --- | --- | --- | --- |
| no effect | normal | complete inhibition | inhibited | Cc1c(C)c2c(c(C)c1O)CC[C@@](C)(CCCCCCCCCn1ccnc1)O2 [Compound 1, (R)-2-(9-(1H-imidazol-1-yl)nonyl)-2,5,7,8-tetramethylchroman-6-ol] | raised | tripled | doubling | no evidence that α-tocopherol status was affected |
|  |  |  | inhibited | Cc1c(C)c2c(c(C)c1O)CC[C@@](C)(CCCCCCCCCn1cncn1)O2 [Compound 2, (R)-2-(9-(1H-1,2,4-triazol-1-yl)nonyl)-2,5,7,8-tetramethylchroman-6-ol] |  |  |  |  |
|  |  |  | inhibited | Cc1c(C)c2c(c(C)c1O)CC[C@@](C)(CCCCCCCCCn1ccnn1)O2 [Compound 3, (R)-2-(9-(1H-1,2,3-triazol-1-yl)nonyl)-2,5,7,8-tetramethylchroman-6-ol] |  |  |  |  |
